The subject of experiment [1] is T47D. The experiment in a line: Cytotoxicity against human T47D cells assessed as growth inhibition at 1 x 10 '-5 M after 24 hrs by MTT assay. The note with it: read-out: GI. The class given is functional. The essentials:
(§1)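 MTT screen at a single concentration of 1 × 10⁻⁵ M, 24 h exposure. Seeding was 5 × 10³ cells/well in RPMI-1640 with 2 mM glutamine. Vehicle was 0.1% final DMSO. MTT was added for 4 h at 37 °C, formazan dissolved in DMSO/glycine buffer (pH 10.5), and A570 read. Percent growth inhibition was calculated against vehicle-treated cells; triplicate, mean of three independent experiments.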
(Formazan colour is commonly taken as a measure of viable cells.)

For experiment [2], the system named is HCT-15. Briefly: Cytotoxicity against human HCT15 cells after 24 hrs by MTT assay. The class given is functional, cell-based. Conditions: HCT-15, 24 h. The gist of the method: (§2)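 Cell lines came from NCCS Pune and were grown in RPMI-1640 with 2 mM glutamine, pH 7.4. Cells were seeded at 5 × 10³ per well and exposed to serial dilutions in DMSO for 24 h, with 0.1% final DMSO as vehicle control. MTT (5 mg/ml) was added for 4 h at 37 °C. Formazan was dissolved in DMSO plus Sorensen glycine buffer (pH 10.5) and read at 570 nm. IC50 came from % inhibition versus vehicle; triplicate, mean ± SD of three experiments.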

For experiment [3], the system named is T47D. Briefly: Cytotoxicity against human T47D cells after 24 hrs by MTT assay. The experiment is classed as functional, cell-based. The essentials:
as §2

The subject of experiment [4] is HepG2. The experiment in a line: Cytotoxicity against human HepG2 cells after 24 hrs by MTT assay. The note with it: HepG2, 24 h. The class given is functional, cell-based. The essentials: as §2
The subject of experiment [5] is NCI-H522. The experiment in a line: Cytotoxicity against human NCI-H522 cells after 24 hrs by MTT assay. The class given is functional, cell-based. The note with it: NCI-H522, 24 h. The gist of the method: as §2
For a further experiment, the system named is COS-1. Briefly: Cytotoxicity against african green monkey COS1 cells after 24 hrs by MTT assay. The class given is cell-based. The note with it: Chlorocebus aethiops, COS-1, 24 h.
Experiment [6] relates to HepG2. Briefly: Cytotoxicity against human HepG2 cells assessed as growth inhibition at 1 x 10 '-5 M after 24 hrs by MTT assay. Conditions: HepG2, 24 h, read-out: GI. The class given is functional. The essentials: as §1
The subject of experiment [7] is HCT-15. Briefly: Cytotoxicity against human HCT15 cells assessed as growth inhibition at 1 x 10 '-5 M after 24 hrs by MTT assay. The class given is functional. The note with it: HCT-15, 24 h, read-out: GI. The gist of the method: as §1
In experiment [8] the test system is PA-1. Briefly: Cytotoxicity against human PA1 cells assessed as growth inhibition at 1 x 10 '-5 M after 24 hrs by MTT assay. The class given is functional. Conditions: PA-1, 24 h, read-out: GI. The essentials: as §1
Experiment [9] deals with PA-1. The experiment in a line: Cytotoxicity against human PA1 cells after 24 hrs by MTT assay. The experiment is classed as functional, cell-based. Conditions: PA-1, 24 h. The gist of the method:
as §2

Experiment [10] deals with NCI-H522. The experiment in a line: Cytotoxicity against human NCI-H522 cells assessed as growth inhibition at 1 x 10 '-5 M after 24 hrs by MTT assay. The experiment is classed as functional. Conditions: NCI-H522, 24 h, read-out: GI. The gist of the method:
as §1

The test system of another experiment is Rattus norvegicus. The experiment in a line: Antiinflammatory activity in Charles Foster albino rat assessed as inhibition of carrageenan-induced paw edema at 50 mg/kg, po administered 30 mins before carrageenan challenge measured after 1 to 3 hrs by plethysmometer analysis. The experiment is classed as functional. The essentials: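 Rats of both sexes (120–160 g; pregnant females excluded), five per group, were dosed orally at 50 mg/kg. After 30 min, 0.20 mL of freshly prepared 1% carrageenan in 0.9% NaCl was injected into the plantar aponeurosis of the hind paw. Paw volume was read by water plethysmometer before and 1–3 h later. Percent inhibition was taken against a carrageenan-only control group of five rats.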
On the technique in general: The carrageenan paw model is a standard test of acute inflammation.

The IC50 is the midpoint of a concentration-inhibition curve. A word on the inhibition in vivo: it is the percentage by which the read-out fell short of the control.

In the case of `N=C(NCCCCNC(=N)c1ccncc1)c1ccncc1`, the inhibition of growth at 10 µM was 27% in the experiment on T47D [1]; 50% with HepG2 [6]; 5% with HCT-15 [7]; 10% in the experiment with PA-1 [8]; 20% with NCI-H522 [10]. Further, the IC50 in the experiment on HCT-15 [2] is 87.8 µM; in the experiment on T47D [3], 43 µM; in the experiment with HepG2 [4] it was 11.2 µM; in the experiment with NCI-H522 [5], 36.6 µM; in the experiment on COS-1, 246 µM; in the experiment with PA-1 [9], 49.2 µM. Moreover, in the experiment with Rattus norvegicus, the inhibition in vivo at 50 mg/kg came out at 15%.
Consider `N=C(NCCCCNC(=N)c1cnccn1)c1cnccn1`, for which the inhibition of growth at 10 µM with T47D [1] is 19%; with HepG2 [6], 17%; with HCT-15 [7], 9%; in the experiment on PA-1 [8], 15%; with NCI-H522 [10] it was 5%. Besides, the inhibition in vivo at 50 mg/kg with Rattus norvegicus was 37%.
Turning to `N=C(NCCN1CCOCC1)c1cnccn1`, the inhibition of growth at 10 µM in the experiment on T47D [1] was found to be 13%; in the experiment with HepG2 [6] it was 52%; in the experiment with HCT-15 [7], 6%; with PA-1 [8], 51%; in the experiment with NCI-H522 [10], 35%. Also, the IC50 amounted to 78.3 µM in the experiment with HCT-15 [2]; 55.4 µM in the experiment on T47D [3]; 9.4 µM with HepG2 [4]; 18.2 µM with NCI-H522 [5]; 173 µM in the experiment with COS-1; 13.6 µM with PA-1 [9]. For the same molecule, in the experiment with Rattus norvegicus, the inhibition in vivo at 50 mg/kg is 15%.
On to `N=C(NCCN1CCNCC1)c1cnccn1`, for which the inhibition of growth at 10 µM in the experiment with T47D [1] stood at 22%; in the experiment with HepG2 [6], 23%; with HCT-15 [7], 28%; in the experiment with PA-1 [8], 36%; with NCI-H522 [10], 9%. Besides, in the experiment on Rattus norvegicus, the inhibition in vivo at 50 mg/kg was determined as 20%.
`N=C(NCCN1CCNCC1)c1ccncc1`: the inhibition of growth at 10 µM with T47D [1] was determined as 6%; in the experiment with HepG2 [6], 10%; in the experiment on HCT-15 [7], 13%; with PA-1 [8], 46%; in the experiment with NCI-H522 [10] it was 17%. Further, the IC50 came out at 35.4 µM with HCT-15 [2]; 184 µM with T47D [3]; 191 µM with HepG2 [4]; 35.3 µM with NCI-H522 [5]; 147 µM with COS-1; 19.3 µM in the experiment with PA-1 [9]. For the same molecule, the inhibition in vivo at 50 mg/kg in the experiment with Rattus norvegicus is 0%.
Consider `CC(C)Cc1ccc(C(C)C(=O)O)cc1` (centres undefined) [IBUPROFEN], for which, in the experiment with Rattus norvegicus, the inhibition in vivo at 50 mg/kg stood at 39%.
Turning to `N=C(NCCN1CCNCC1)c1ccccn1`, the inhibition of growth at 10 µM with T47D [1] came out at 14%; in the experiment with HepG2 [6] it was 27%; with HCT-15 [7], 24%; in the experiment with PA-1 [8] it was 40%; in the experiment on NCI-H522 [10], 8%. In addition, the inhibition in vivo at 50 mg/kg with Rattus norvegicus is 11%.
With `N=C(Nc1ccc(-c2ccc(NC(=N)c3ccccn3)cc2)cc1)c1ccccn1`, the inhibition of growth at 10 µM with T47D [1] is 2%; in the experiment on HepG2 [6], 23%; in the experiment with HCT-15 [7], 16%; in the experiment with PA-1 [8], 37%; in the experiment with NCI-H522 [10] it was 32%. The inhibition in vivo at 50 mg/kg in the experiment with Rattus norvegicus came to 26%.
As to `N=C(NCCCN1CCN(CCCNC(=N)c2ccccn2)CC1)c1ccccn1`, the inhibition of growth at 10 µM came to 39% with T47D [1]; 34% in the experiment on HepG2 [6]; 31% with HCT-15 [7]; 31% in the experiment with PA-1 [8]; 39% in the experiment on NCI-H522 [10]. The IC50 amounted to 25.1 µM in the experiment on HCT-15 [2]; 22.5 µM with T47D [3]; 20.8 µM with HepG2 [4]; 22 µM in the experiment with NCI-H522 [5]; 203 µM with COS-1; 39.7 µM in the experiment on PA-1 [9]. Besides, in the experiment on Rattus norvegicus, the inhibition in vivo at 50 mg/kg was found to be 38%.
With `O=P1(N(CCCl)CCCl)NCCCO1` (centres undefined) [CYCLOPHOSPHAMIDE ANHYDROUS], the inhibition of growth at 10 µM in the experiment on T47D [1] worked out at 9%; in the experiment with HepG2 [6], 18%; in the experiment on HCT-15 [7] it was 4%; with PA-1 [8], 12%; in the experiment on NCI-H522 [10], 11%. Besides, the IC50 in the experiment with HCT-15 [2] came to 74.3 µM; with T47D [3] it was 70.1 µM; in the experiment on HepG2 [4], 55.3 µM; with NCI-H522 [5] it was 67.9 µM; with COS-1, 125 µM; in the experiment on PA-1 [9], 64.1 µM.
